CYP2C19 inhib: inhibitors of human CYP2C19; CYP2C19 Supersomes, luciferin-H EGE luminescence, 30 min; P33261; inhibition, % at 5 µM; 96,000 tested, 21% active;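 active = CYP2C19 inhibition above a set limit at 5 µM in the primary screen, cut at about 50% in these data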;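 also: plate controls were negative control wells for no effect and 2.5 mM tranylcypromine positive control for full effect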
CYP2C9 activ: activators of human CYP2C9; recombinant CYP2C9, luciferin-H conversion, luminescence; active compounds read high; factor 1 = untreated enzyme, 0 = blocked; 96,000 tested, 1.4% active; activation factor at 5 µM;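 active = activation factor of 2 or more for CYP2C9 at a 5 µM dose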;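 also: 0 = sulfaphenazole-blocked wells and 1 = vehicle-only wells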
Target sequence (P11712 whole entry, looked up): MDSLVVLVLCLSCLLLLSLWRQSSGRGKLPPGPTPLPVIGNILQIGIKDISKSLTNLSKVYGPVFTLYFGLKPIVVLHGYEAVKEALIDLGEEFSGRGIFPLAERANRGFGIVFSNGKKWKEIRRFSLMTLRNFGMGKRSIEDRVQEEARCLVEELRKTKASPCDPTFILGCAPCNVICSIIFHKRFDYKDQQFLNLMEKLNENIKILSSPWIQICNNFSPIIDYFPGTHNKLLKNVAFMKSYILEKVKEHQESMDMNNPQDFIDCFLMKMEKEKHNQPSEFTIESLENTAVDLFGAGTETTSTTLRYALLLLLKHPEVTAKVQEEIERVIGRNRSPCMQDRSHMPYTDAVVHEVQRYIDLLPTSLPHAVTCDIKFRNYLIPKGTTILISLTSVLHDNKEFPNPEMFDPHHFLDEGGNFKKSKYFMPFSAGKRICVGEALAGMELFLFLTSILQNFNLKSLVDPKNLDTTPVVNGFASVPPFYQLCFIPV
CYP2C9 inhib: human CYP2C9 inhibition | CYP2C9 Supersomes, luciferin-H conversion, luminescence | inhibition, % at 5 µM | 96,000 tested, 20% active | AID 777;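 active = blocking of liver enzyme CYP2C9 beyond about 50% at 5 µM, limit read from the data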
Cav3 T inh: human Cav3.2 channel inhibition, primary screen | O95180 | Cav3.2-expressing cells, Fluo-4 calcium fluorescence FDSS; active compounds read low | B-score at 10 µM | 100,000 tested, 4% active;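 active = single-dose well whose peak fluorescence ratio is a statistical outlier from its plate by either plate-standardised score or position-corrected B-score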
CYP2C19 activ: cytochrome P450 2C19 (human) activation. P33261. recombinant CYP2C19, luciferin-H EGE luminescence; active compounds read high; 0 = fully inhibited enzyme, 1 = untreated enzyme. activation factor at 5 µM. 96,000 tested, under 10 active. AID 1025;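 active = activation factor of at least 2 at 5 µM in the primary screen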;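 also: 0 = wells with 2.5 mM tranylcypromine and 1 = vehicle-only wells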
Rev-RRE block: disrupts HIV-1 Rev binding to RRE RNA; P05866; Rev peptide-RRE RNA binding, FRET; inhibition, % at 8 µM; 97,000 tested, 0.79% active; AID 704;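 active = inhibition above the screen-wide mean plus 3 SD, cut at about 35% in these data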;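 also: 0% = median DMSO wells and 100% = median Neomycin B control wells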
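Material: labelled RRE RNA duplex and labelled Rev peptide / Buffer or medium: HEPES pH 7.5 salt buffer with EDTA / Compound dosing: single point, 8 µM final nominal compound concentration / Benchmarks: DMSO low control, neomycin B high control / Timing: 5 min preincubation and 15 min binding, 25 °C / Technique: FRET fluorescence readout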
* marks the source's active call; other numbers are inactive results; . = no result shown. An excerpt weighted towards active compounds, which were near 27% of everything screened.

SMILES	CYP2C19 inhib	CYP2C9 activ	CYP2C9 inhib	Cav3 T inh	CYP2C19 activ	Rev-RRE block
CC(C)NC(=O)c1ccccc1NC(=O)CCS(=O)(=O)Cc1ccccc1	4.4	0.2	76.1*	0.647	1	-5.1
O=C(O)C[C@H]1c2cc(F)ccc2S(=O)(=O)N1C1CCN(Cc2ccccc2)CC1	.	.	.	1.05	.	.
O=C1c2ccccc2C(Nc2ccc(S(=O)(=O)N3CCCCC3)cc2)N1Cc1ccco1 (stereo not given)	35.5	0.1	89.8*	-2.28	0.6	5.5
Cc1nn(C)cc1/C=N\NC(=O)c1ccc2c(c1)c(C)c(C)n2Cc1ccccc1	75.7*	0.2	83.2*	-3.83*	0.2	-4.7
CON(C)c1nc(NCC(C)C)nc(OCC#N)n1	-1.8	1	0.1	0.359	1	3.1
COc1ccnc(Oc2ccc3ccccc3c2)c1C#N	47.1	1	-0.9	.	0.5	5.6
Cc1cc(C)nc(N2CCCC(C(=O)NCc3cccc(C(F)(F)F)c3)C2)n1 (stereo not given)	22.4	2.1*	-108.0	-0.943	0.8	-0.3
COCCCNc1nc2ccccc2nc1NS(=O)(=O)c1cccs1	5.5	0.1	94.0*	-0.0146	0.9	7.6
Cc1ccc(C2c3c(oc4cc(C)c(C)cc4c3=O)C(=O)N2CCCN2CCOCC2)cc1 (stereo not given)	0.4	0.8	16.3	2.81	1	.
C=CCc1cc(OC)ccc1OCC(O)CN1CCN(c2ccc(OC)cc2)CC1 (stereo not given)	15.0	1.1	-9.2	-1.42	0.8	-5.2
Cc1onc(-c2ccccc2Cl)c1C(=O)Nc1nnc(C(C)C)s1	18.6	0.4	59.3*	1.12	0.8	.
COC(=O)CSc1nnc(CNC(=O)c2cccs2)n1-c1cc(OC)ccc1OC	-5.6	1.1	-5.5	0.0972	1.1	-1.8
CCOc1ccc(N2C(=O)C(c3ccccc3)=C(c3nc4ccccc4s3)C2NC(C)=O)cc1 (stereo not given)	-4.5	0.7	26.4	-0.0144	1	-0.9
COc1ccc(CNc2ccc3c(c2)nc(C)n3C)cc1	57.9*	1	3.3	0.789	0.4	-0.9
COc1ccccc1NC(=O)c1ccccc1NS(C)(=O)=O	-1.8	0.8	19.2	0.759	1	6.7
CNc1nc2sc3c(c2c(=O)n1C)CC(C)(C)SC3	72.9*	0.4	55.9*	1.16	0.3	.
CCOC(=O)c1sc2nc(CC(=O)OC)nc(NCCN(CC)CC)c2c1C	-9.4	1	-0.5	2.33	1.1	9.1
COc1cc(S(=O)(=O)NCc2cccnc2)c(OC)cc1Br	14.2	0.9	12.5	-0.223	0.9	0.7
CCOCCCNC(=O)C(NC(=O)C1CCC(=O)N1)c1ccc(C)cc1 (stereo not given)	-23.8	1.1	-10.8	-0.031	1.2	3.7
CCOc1c(C(=O)CC)cc2c(C)cc(=O)oc2c1C	.	.	.	-0.0143	.	0.8
O=C(CCN1CCN(c2ccccc2)CC1)Nc1cccc(Br)c1	.	.	.	-2.82	.	.
CCCc1cc(=O)oc2cc3occ(C)c3cc12	70.6*	0.2	76.3*	-2.44	0.3	9.9
O=C(CCOc1ccccc1)NCC(c1ccco1)N1CCCCC1 (stereo not given)	65.8*	1	1.9	0.76	0.3	2.6
O=C1OC(Oc2ccccc2)(c2ccccc2)c2ccccc21 (stereo not given)	44.3	0.5	54.4*	-2.53	0.6	16.4
c1csc(C(c2nnnn2C2CCCCC2)N2CCCC3(CCCCC3)C2)c1 (stereo not given)	.	.	.	.	.	5.7
CC1(c2ccccc2)NC(=O)N(CCN2C(=O)c3ccccc3C2=O)C1=O (stereo not given)	96.1*	0.3	66.7*	0.239	0	0.3
COc1ccc(N2CCN(C(=O)c3cc4c(-c5ccc(Cl)cc5)nn(C)c4s3)CC2)cc1	23.4	0.4	64.0*	-0.455	0.8	-6.3
CCC(C)[C@H](NC(=O)N1CCN(c2cccc(C(F)(F)F)c2)CC1)C(=O)OC (stereo not given in full)	28.8	1.5	-49.8	0.0258	0.7	-3.2
